Measured values published in ChEMBL document CHEMBL4627282, “Synthesis of guggulsterone derivatives as potential anti-austerity agents against PANC-1 human pancreatic cancer cells” (Bioorg Med Chem Lett, 2020).
Active and inactive are the calls of the source. The rule behind the calls is not given here.

How the values were obtained:
PANC-1 [1] = test: Cytotoxicity against human PANC1 cells incubated in normal DMEM medium; type: cell-based
Method in brief: (§1)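 PANC-1 cells were exposed to a concentration series in nutrient-deprived medium (NDM; no glucose, amino acids or serum) and, in parallel, in complete DMEM. Survival was plotted against log concentration, and PC50, the concentration preferentially cytotoxic under starvation, was read from the curve.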

PANC-1 [2] = test: Anti-austerity activity against human PANC1 cells assessed as cell killing incubated in nutrient deprived medium; type: functional; method in brief: as §1
PANC-1 [3] = test: Inhibition of colony formation in human PANC1 cells incubated for 10 days in DMEM by crystal violet staining based assay
PANC-1 [4] = test: Induction of cell death in human PANC1 cells assessed as rounded cell morphology at 3 uM incubated for 24 hrs in nutrient deprived medium by ethidium bromide and acridine orange dye based phase contrast microscopy; type: functional
Method in brief: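 PANC-1 cells were held in NDM for 24 h with compound, alongside untreated controls, then double-stained with acridine orange and ethidium bromide. Imaging was in fluorescence (green AO marks live cells, red EB marks dead or dying cells) and in phase-contrast mode to assess morphology.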

PANC-1 [5] = test: Induction of cell death in human PANC1 cells assessed as swelling of cells at 3 uM incubated in nutrient deprived medium measured every 10 mins for […] by live cell imaging analysis; type: functional, cell-based
Method in brief: (§2)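 Cells were treated in NDM in a stage-top incubator at 37 °C under 5% CO2. Phase-contrast images were captured every 10 min for 24 h on a digital imaging system with a 10× objective. Cell mobility, shrinkage, swelling and leakage of cytoplasm were scored from the time-lapse record.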

PANC-1 [6] = test: Selectivity index, ratio of IC50 for human PANC1 cells incubated in normal DMEM medium to PC50 for human PANC1 cells incubated in nutrient-deprived medium
PANC-1 [7] = test: Inhibition of colony formation in human PANC1 cells at 1.25 uM incubated for 10 days in DMEM by crystal violet staining based assay; conditions: PANC-1, 240 h
PANC-1 [8] = test: Induction of cell death in human PANC1 cells assessed as cell shrinkage at 3 uM incubated in nutrient deprived medium measured every 10 mins […] by live cell imaging analysis; type: functional, cell-based; method in brief: as §2
PANC-1 [9] = test: Inhibition of cell migration in human PANC1 cells at 3 uM incubated in nutrient deprived medium measured every 10 mins for 24 hrs by live cell imaging analysis; type: functional, cell-based; method in brief: as §2
PANC-1 [10] = test: Induction of cell death in human PANC1 cells assessed as leakage of cytoplasmic content at 3 uM incubated in nutrient deprived medium measured every 10 mins for […] by live cell imaging analysis; type: functional, cell-based; method in brief: as §2
PANC-1 [11] = test: Inhibition of colony formation in human PANC1 cells at 50 uM incubated for 10 days in nutrient deprived medium by crystal violet staining based assay; type: functional, cell-based
PANC-1 [12] = test: Induction of cell death in human PANC1 cells assessed as swelling of cells at 5 uM incubated in nutrient deprived medium measured every 10 mins for 12 hrs by live cell imaging analysis; type: functional, cell-based
PANC-1 [13] = test: Induction of cell death in human PANC1 cells assessed as leakage of cytoplasmic content at 5 uM incubated in nutrient deprived medium measured every 10 mins for 12 hrs by live cell imaging analysis; type: functional, cell-based
PANC-1 [14] = test: Induction of cell death in human PANC1 cells assessed as cell shrinkage at 5 uM incubated in nutrient deprived medium measured every 10 mins for 12 hrs by live cell imaging analysis; type: functional, cell-based
PANC-1 [15] = test: Inhibition of cell migration in human PANC1 cells at 5 uM incubated in nutrient deprived medium measured every 10 mins for 24 hrs by live cell imaging analysis; type: functional, cell-based
PANC-1 [16] = test: Induction of cell death in human PANC1 cells assessed as rounded cell morphology at 5 uM incubated for 24 hrs in nutrient deprived medium by ethidium bromide and acridine orange dye based phase contrast microscopy; type: functional
Method in brief: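 PANC-1 cells treated in NDM for 24 h, then double-stained with ethidium bromide and acridine orange. They were imaged in fluorescence (green for live, red for dead or dying) and phase-contrast modes on a digital microscope, and morphology was judged against untreated controls.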

| Structure (SMILES) | IC50 (PANC-1 [1]) | PC50 (PANC-1 [2]) | further results |
| --- | --- | --- | --- |
| C/C=C1/C(=O)C[C@H]2[C@@H]3CCC4=CC(=O)CC[C@]4(C)[C@H]3CC[C@]12C [E-GUGGULSTERONE] | > 100 µM | 42 µM |  |
| COCCC/C=C1/C(=O)C[C@H]2[C@@H]3CCC4=CC(=O)CC[C@]4(C)[C@H]3CC[C@]12C | > 100 µM | 52 µM |  |
| C/C=C1/C(=O)C[C@H]2[C@@H]3CC[C@H]4CC(=O)CC[C@]4(C)[C@H]3CC[C@]12C | > 100 µM | >100 µM |  |
| CC/C=C1\C(=O)C[C@H]2[C@@H]3CCC4=CC(=O)CC[C@]4(C)[C@H]3CC[C@]12C | > 100 µM | 17 µM |  |
| CC/C=C1/C(=O)C[C@H]2[C@@H]3CCC4=CC(=O)CC[C@]4(C)[C@H]3CC[C@]12C | > 100 µM | 50 µM |  |
| CC[C@H]1C(=O)C[C@H]2[C@@H]3CC[C@H]4CC(=O)CC[C@]4(C)[C@H]3CC[C@]12C | > 100 µM | 18 µM |  |
| C/C=C1\C(=O)C[C@H]2[C@@H]3CCC4=CC(=O)CC[C@]4(C)[C@H]3CC[C@]12C [GUGGULSTERONE] | 42 µM | 37 µM |  |
| CCC/C=C1/C(=O)C[C@H]2[C@@H]3CCC4=CC(=O)CC[C@]4(C)[C@H]3CC[C@]12C | > 100 µM | 14 µM |  |
| CCC/C=C1\C(=O)C[C@H]2[C@@H]3CCC4=CC(=O)CC[C@]4(C)[C@H]3CC[C@]12C | > 100 µM | 18 µM |  |
| C=C1C(=O)C[C@H]2[C@@H]3CCC4=CC(=O)CC[C@]4(C)[C@H]3CC[C@]12C | 11 µM | 1.6 µM | inhibition (PANC-1 [3]): Dose-dependent effect; Activity (PANC-1 [4]): Active; Activity (PANC-1 [5]): Active; Ratio (PANC-1 [6]): 6.5; inhibition at 1.25 µM (PANC-1 [7]): 100%; Activity (PANC-1 [8]): Active; Activity (PANC-1 [2]): Dose-dependent effect; inhibition (PANC-1 [9]): Active; Activity (PANC-1 [10]): Active |
| COc1cc(C[C@H]2C(=O)OC[C@@H]2Cc2ccc(OC)c(OC)c2)ccc1O [ARCTIGENIN] |  | 0.8 µM |  |
| CC=C1CC[C@H]2[C@@H]3CCC4=CC(=O)CC[C@]4(C)[C@H]3CC[C@]12C (mixture of isomers) | > 100 µM |  | inhibition (PANC-1 [11]): Active; Activity (PANC-1 [12]): Active; inhibition (PANC-1 [3]): Dose-dependent effect; Ratio (PANC-1 [6]): 34; Activity (PANC-1 [13]): Active; Activity (PANC-1 [2]): Dose-dependent effect; Activity (PANC-1 [14]): Active; inhibition (PANC-1 [15]): Active; Activity (PANC-1 [16]): Active |
